Measured values from ChEMBL document CHEMBL5107948, “Activity-based protein profiling reveals deubiquitinase and aldehyde dehydrogenase targets of a cyanopyrrolidine probe” (RSC Med Chem, 2021).
The source made the active and inactive calls. No cut-off for these calls is given here.

Legend:
[1] = Cytotoxicity against human HEK293 cells assessed as reduction in cell growth incubated for 72 hrs by live-cell time-lapse imaging; type: toxicity, cell-based
Method in brief: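 HEK293 cells, 1,000 per well, seeded 24 h before exposure to 7 serial dilutions, in triplicate. Confluence imaged every 2 h for 72 h by IncuCyte live-cell time-lapse imaging. EC50 from four-parameter dose-response fit; mean ± SD of 12 technical replicates.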

[2] = target: T1, Ubiquitin carboxyl-terminal hydrolase isozyme L3 (Homo sapiens) (UniProt P15374); assay: Inhibition of UCHL3 in human HEK293 cells using HA-Ub-VME as substrate at 0.1 to 10 uM incubated for 1 hr by immunoblotting analysis; type: cell-based; details: dose 0.1-10 µM
T1 sequence (whole entry): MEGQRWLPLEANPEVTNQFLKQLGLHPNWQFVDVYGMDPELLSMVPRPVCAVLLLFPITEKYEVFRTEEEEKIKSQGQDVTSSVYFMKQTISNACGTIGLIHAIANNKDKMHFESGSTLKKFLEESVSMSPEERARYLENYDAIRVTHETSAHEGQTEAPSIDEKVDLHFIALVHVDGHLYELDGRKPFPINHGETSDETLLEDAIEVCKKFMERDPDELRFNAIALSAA
Method in brief: (§1)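 Near-confluent HEK293 cells treated with compound in medium for 1 h at 37 °C, lysed in Tris/NP-40/CHAPS buffer with benzonase. Lysate (20 µg) reacted with HA-Ahx-Ahx-Ub-VME (0.5 µg) 15 min at room temperature, boiled 5 min at 95 °C in SDS loading buffer with BME, SDS-PAGE and immunoblot.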

[3] = target: T2, Ubiquitin carboxyl-terminal hydrolase isozyme L1 (Homo sapiens, UniProt P09936); assay: Inhibition of FLAG-tagged UCHL1 (unknown origin) expressed in CAL-51 cells using HA-Ub-VME as substrate incubated for 30 mins by HTRF assay; type: cell-based
T2 sequence (P09936 whole entry): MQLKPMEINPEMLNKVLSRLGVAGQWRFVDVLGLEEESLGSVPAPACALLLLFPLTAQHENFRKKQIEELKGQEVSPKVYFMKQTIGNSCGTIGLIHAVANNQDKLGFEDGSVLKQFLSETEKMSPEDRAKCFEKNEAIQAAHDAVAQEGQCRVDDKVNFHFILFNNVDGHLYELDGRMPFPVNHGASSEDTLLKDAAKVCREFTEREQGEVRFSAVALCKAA
Method in brief: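 Cal51 cells stably expressing FLAG-UCHL1, plated overnight, exposed to compound 1 h at 37 °C. Washed, lysed 30 min on ice in Tris/NaCl/NP-40/CHAPS/MgCl2/BME buffer. Lysate mixed with HA-Ub-VME (100 nM) 30 min RT; anti-FLAG cryptate and anti-HA-XL added, overnight at 4 °C. HTRF Delta F read; IC50 by four-parameter fit, two biological triplicates.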

[4] = target: Ubiquitin carboxyl-terminal hydrolase isozyme L1 (Homo sapiens) (UniProt P09936); assay: Binding affinity to GST-tagged recombinant UCHL1 (unknown origin) assessed as covalent adduct formation at 13 uM incubated for 1 hr by LC-ESI-MS analysis
[5] = target: T3, Ubiquitin carboxyl-terminal hydrolase BAP1 (Homo sapiens) (UniProt Q92560); assay: Inhibition of BAP1 in human HEK293 cells using HA-Ub-VME as substrate at 0.1 to 10 uM incubated for 1 hr by immunoblotting analysis; type: cell-based; details: dose 0.1-10 µM; method in brief: as §1
T3 sequence (whole entry): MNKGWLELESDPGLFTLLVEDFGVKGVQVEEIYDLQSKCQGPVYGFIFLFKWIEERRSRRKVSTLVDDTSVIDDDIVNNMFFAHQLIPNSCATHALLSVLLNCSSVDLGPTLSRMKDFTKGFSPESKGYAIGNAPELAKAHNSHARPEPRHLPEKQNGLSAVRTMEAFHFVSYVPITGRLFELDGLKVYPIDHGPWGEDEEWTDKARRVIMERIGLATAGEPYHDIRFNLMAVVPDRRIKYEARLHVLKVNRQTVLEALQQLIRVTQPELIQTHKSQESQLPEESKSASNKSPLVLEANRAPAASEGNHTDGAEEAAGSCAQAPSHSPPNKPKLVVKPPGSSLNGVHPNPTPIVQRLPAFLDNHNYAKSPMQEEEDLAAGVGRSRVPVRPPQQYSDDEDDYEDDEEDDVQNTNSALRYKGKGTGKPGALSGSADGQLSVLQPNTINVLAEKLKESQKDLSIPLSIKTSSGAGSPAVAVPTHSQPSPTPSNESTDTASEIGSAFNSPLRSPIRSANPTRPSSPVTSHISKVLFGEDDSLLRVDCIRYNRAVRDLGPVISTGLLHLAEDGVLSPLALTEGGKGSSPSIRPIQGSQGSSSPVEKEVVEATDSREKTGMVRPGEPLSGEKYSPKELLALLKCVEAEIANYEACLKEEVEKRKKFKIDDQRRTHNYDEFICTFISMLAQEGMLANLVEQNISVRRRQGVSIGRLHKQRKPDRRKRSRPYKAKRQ

[6] = target: T4, Ubiquitin carboxyl-terminal hydrolase isozyme L5 (Homo sapiens) (UniProt Q9Y5K5); assay: Inhibition of UCHL5 in human HEK293 cells using HA-Ub-VME as substrate at 0.1 to 10 uM incubated for 1 hr by immunoblotting analysis; type: cell-based; details: dose 0.1-10 µM; method in brief: as §1
T4 sequence (whole entry): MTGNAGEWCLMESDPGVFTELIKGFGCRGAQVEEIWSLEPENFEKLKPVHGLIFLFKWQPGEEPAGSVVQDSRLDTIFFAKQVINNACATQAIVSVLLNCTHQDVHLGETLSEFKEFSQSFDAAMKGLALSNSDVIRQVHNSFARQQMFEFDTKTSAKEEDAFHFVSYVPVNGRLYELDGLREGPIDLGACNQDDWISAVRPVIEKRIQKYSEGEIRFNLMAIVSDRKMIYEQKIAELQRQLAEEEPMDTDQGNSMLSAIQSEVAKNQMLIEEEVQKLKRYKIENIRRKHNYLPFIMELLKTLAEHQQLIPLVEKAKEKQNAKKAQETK

[7] = target: Ubiquitin carboxyl-terminal hydrolase isozyme L1 (Homo sapiens) (UniProt P09936); assay: Inhibition of GST-tagged recombinant UCHL1 (unknown origin) using Ub-Lys-TAMRA as substrate at 1 uM incubated for 30 mins by fluorescence polarization assay
Method in brief: (§2)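 Recombinant DUB (UCHL1 or UCHL3 at 5 nM) preincubated 30 min RT with 8-point compound dilutions in Tris pH 7.5/NaCl or Tris pH 7.5 buffer with Tween-20, BSA and 5 mM BME. Ub-Lys-TAMRA (50 nM) added; fluorescence polarization (Ex 540/Em 590 nm) read at once and after 2 h RT. Triplicate; four-parameter IC50.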

[8] = target: T5, Ubiquitin carboxyl-terminal hydrolase isozyme L3 (Homo sapiens, UniProt P15374); assay: Inhibition of GST-tagged recombinant UCHL3 (unknown origin) using Ub-Lys-TAMRA as substrate incubated for 30 mins by fluorescence polarization assay; method in brief: as §2
T5 sequence (P15374 whole entry): T1 sequence (whole entry)

Compound | EC50 at 72 h [1] | inhibition [2] | IC50 [3] | Activity [4] | inhibition [5] | inhibition [6] | inhibition [7] | IC50 [8]
N#CN1CC[C@H](C(=O)Nc2ncc(-c3ccccc3)s2)C1 | 730 nM | Active | 550 nM | Active | Active | Active | Active | > 10 µM
C#Cc1ccc(-c2cnc(NC(=O)[C@H]3CCN(C#N)C3)s2)cc1 | 350 nM | Active | 830 nM | Active | Active | Active | Active | > 10 µM
